≈ marks a conversion by molar mass, not a printed value. Calls of active or inactive are those of the source. The rule behind the calls is not given here.
Legend:
[1] = target: Potassium voltage-gated channel subfamily A member 5 (Homo sapiens, UniProt P22460); test: Inhibition of human Kv1.5 ion channel after 3 mins by high-throughput planar patch clamp assay
Summary of the method: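 Electrophysiology run on IonWorks high-throughput planar patch clamp, following a previously published method. IC50 values come from concentration-response testing of compounds retested for LC/MS purity.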

[2] = Oral bioavailability in rat; format: ADME, organism-based; settings: in vivo
Cytochrome P450 3A4 = Cytochrome P450 3A4 (Homo sapiens, UniProt P08684); test: Inhibition of human recombinant CYP3A4 expressed in Escherichia coli; format: ADME
[3] = Apparent permeability from apical to basolateral side of human Caco2 cells; format: ADME, cell-based; settings: Caco-2
Cytochrome P450 2D6 = Cytochrome P450 2D6 (Homo sapiens, UniProt P10635); test: Inhibition of human recombinant CYP2D6 expressed in Escherichia coli; format: ADME
[4] = Fraction unbound in human plasma; format: ADME, cell-free
[5] = Octanol-water distribution coefficient, log D of the compound at pH 7.4 by shake-flask method; format: physicochemical
[6] = target: Voltage-gated inwardly rectifying potassium channel KCNH2 (Homo sapiens, UniProt Q12809); test: Inhibition of human ERG expressed in CHOK1 cells; format: cell-based, CHO-K1
[7] = Half life in iv dosed rat; format: ADME, organism-based; settings: in vivo
[8] = Intrinsic clearance in human hepatocytes assessed per million cells; format: ADME, cell-based, Hepatocyte; settings: read-out: CLH
[9] = Volume of distribution at steady state in iv dosed rat; format: ADME, organism-based; settings: in vivo, read-out: Vdss
[10] = Clearance in iv dosed rat; format: ADME, organism-based; settings: in vivo
[11] = Intrinsic clearance in human liver microsomes at 50 uM up to 45 mins; format: ADME, Microsome; settings: read-out: CLH
[12] = Dissociation constant, pKa of the compound; format: physicochemical
[13] = Aqueous solubility of the compound at pH 7.4 after 24 hrs; format: physicochemical; settings: aqueous medium

Voltage-gated inwardly rectifying potassium channel KCNH2, sequence (Q12809 whole entry): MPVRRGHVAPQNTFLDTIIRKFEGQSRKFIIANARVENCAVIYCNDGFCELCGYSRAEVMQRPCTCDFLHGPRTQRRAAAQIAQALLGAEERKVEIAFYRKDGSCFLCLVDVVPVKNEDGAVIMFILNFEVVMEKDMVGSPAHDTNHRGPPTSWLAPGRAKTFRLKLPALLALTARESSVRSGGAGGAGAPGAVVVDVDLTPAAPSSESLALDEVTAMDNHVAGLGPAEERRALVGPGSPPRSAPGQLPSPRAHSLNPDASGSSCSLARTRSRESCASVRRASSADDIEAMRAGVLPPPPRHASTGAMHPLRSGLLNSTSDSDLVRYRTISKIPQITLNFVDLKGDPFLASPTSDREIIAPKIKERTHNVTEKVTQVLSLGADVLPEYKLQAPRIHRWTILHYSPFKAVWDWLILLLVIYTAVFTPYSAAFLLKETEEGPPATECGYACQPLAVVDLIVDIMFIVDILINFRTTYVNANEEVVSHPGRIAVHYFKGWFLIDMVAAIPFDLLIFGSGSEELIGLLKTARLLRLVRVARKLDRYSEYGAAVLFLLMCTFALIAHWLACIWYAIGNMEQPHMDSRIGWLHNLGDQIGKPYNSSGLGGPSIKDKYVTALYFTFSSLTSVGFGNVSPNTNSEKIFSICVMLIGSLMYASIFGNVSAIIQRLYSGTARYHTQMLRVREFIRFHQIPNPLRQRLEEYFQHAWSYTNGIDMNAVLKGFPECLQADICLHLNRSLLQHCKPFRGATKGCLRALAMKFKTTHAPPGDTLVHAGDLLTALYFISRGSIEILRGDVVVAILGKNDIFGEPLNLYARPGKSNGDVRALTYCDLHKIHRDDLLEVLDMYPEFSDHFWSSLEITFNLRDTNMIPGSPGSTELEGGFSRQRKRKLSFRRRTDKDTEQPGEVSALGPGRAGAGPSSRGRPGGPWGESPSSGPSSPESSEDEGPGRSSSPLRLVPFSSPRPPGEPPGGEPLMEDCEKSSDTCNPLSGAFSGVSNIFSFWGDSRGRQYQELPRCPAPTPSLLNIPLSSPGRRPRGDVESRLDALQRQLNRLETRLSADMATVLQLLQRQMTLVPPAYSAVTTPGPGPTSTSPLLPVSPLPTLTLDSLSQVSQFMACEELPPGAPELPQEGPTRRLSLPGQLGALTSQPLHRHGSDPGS
Cytochrome P450 3A4, sequence (P08684 whole entry): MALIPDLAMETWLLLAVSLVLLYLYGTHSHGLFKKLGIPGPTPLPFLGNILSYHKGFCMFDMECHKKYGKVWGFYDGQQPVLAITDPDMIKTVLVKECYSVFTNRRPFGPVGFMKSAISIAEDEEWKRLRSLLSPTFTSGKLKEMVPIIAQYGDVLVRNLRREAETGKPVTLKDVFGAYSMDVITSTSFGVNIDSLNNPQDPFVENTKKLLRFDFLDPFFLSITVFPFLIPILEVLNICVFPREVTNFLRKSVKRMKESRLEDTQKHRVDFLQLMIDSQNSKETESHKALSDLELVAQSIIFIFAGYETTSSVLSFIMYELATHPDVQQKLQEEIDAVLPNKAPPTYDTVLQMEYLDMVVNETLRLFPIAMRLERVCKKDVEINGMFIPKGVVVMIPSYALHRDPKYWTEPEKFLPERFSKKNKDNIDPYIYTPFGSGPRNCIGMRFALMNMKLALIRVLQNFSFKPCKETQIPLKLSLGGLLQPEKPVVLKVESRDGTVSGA
Potassium voltage-gated channel subfamily A member 5, sequence (P22460 whole entry): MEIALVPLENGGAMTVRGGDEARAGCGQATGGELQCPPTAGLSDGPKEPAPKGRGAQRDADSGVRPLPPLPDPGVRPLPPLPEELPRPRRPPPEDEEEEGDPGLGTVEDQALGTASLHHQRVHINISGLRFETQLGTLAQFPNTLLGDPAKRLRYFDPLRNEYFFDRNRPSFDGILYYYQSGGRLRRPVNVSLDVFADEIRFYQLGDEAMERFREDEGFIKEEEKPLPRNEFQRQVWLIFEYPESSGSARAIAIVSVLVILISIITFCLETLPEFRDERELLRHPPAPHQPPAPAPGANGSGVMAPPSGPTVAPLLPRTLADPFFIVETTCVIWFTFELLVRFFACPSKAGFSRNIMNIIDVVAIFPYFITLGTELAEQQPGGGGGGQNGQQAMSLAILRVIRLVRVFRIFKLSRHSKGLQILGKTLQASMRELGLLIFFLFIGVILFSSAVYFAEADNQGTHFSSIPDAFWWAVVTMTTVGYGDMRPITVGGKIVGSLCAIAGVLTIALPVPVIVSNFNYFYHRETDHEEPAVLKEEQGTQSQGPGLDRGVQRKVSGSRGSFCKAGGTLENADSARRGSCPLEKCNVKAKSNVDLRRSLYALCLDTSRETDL
Cytochrome P450 2D6, sequence (P10635 whole entry): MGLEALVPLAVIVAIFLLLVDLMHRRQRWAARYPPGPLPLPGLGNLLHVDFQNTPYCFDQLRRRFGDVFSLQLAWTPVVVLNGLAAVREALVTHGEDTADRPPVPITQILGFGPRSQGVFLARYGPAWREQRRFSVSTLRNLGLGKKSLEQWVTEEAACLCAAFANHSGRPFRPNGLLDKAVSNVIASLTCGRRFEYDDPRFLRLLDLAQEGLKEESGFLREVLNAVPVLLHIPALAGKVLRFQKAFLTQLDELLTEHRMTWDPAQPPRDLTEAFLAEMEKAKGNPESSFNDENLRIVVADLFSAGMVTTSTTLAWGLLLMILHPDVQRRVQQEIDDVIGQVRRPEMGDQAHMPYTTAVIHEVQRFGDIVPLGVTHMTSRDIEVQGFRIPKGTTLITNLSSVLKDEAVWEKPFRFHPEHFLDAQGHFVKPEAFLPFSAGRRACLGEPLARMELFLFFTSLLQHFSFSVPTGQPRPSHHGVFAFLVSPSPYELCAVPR

O=C(Cc1ccccc1)N[C@@H](c1ccccc1)[C@@H](O)c1ccccc1
inhibition [1]: inactive

O[C@@H](c1ccccc1)[C@@H](c1ccccc1)N1CCCCC1
inhibition [1]: inactive

OC(c1ccccc1)C(c1ccccc1)N1CCNCC1 (centres undefined)
inhibition [1]: inactive

c1ccc([C@H]([C@@H](c2ccccc2)N2CCCCC2)N2CCCCC2)cc1
bioavailability [2]: 103% | IC50 (Cytochrome P450 3A4): 20 µM | Papp A→B [3]: 10.3 ×10⁻⁶ cm/s | IC50 (Cytochrome P450 2D6): 0.126 µM | fraction unbound [4]: 0.065 | logD [5]: 4 | IC50 [6]: 25.1 µM | half-life [7]: 15.1 h | IC50 [1]: 0.2 µM | hepatocyte CLint [8]: < 4 µL/min/1e6 cells | Vd [9]: 16.4 L/kg | clearance [10]: 13.1 mL/min/kg | microsomal CLint at 50 µM [11]: 14.1 µL/min/mg | pKa [12]: 11 | solubility at 24 h [13]: 95 µM (≈ 33.1 µg/mL)

c1ccc(C2NCCOC2c2ccccc2)cc1 (centres undefined)
inhibition [1]: inactive

CCCOc1ccc(C(O)C(c2ccccc2)N2CCCC2)cc1 (centres undefined)
inhibition [1]: inactive

O[C@@H](c1ccccc1)[C@H](c1ccccc1)N1CCOCC1
inhibition [1]: inactive

CC(=O)NC(c1ccccc1)C(O)c1ccccc1 (centres undefined)
inhibition [1]: inactive

CC(C)[C@@H]1CC[C@@H](C)C[C@@H]1P(=O)(c1ccccc1)c1ccccc1
logD [5]: 6

c1ccc([C@@H]([C@H](c2ccccc2)N2CCCC2)N2CCCC2)cc1
bioavailability [2]: 48.9% | IC50 (Cytochrome P450 3A4): 12.6 µM | Papp A→B [3]: 13.3 ×10⁻⁶ cm/s | IC50 (Cytochrome P450 2D6): 0.316 µM | fraction unbound [4]: 0.17 | logD [5]: 3.3 | IC50 [6]: 31.6 µM | half-life [7]: 7.1 h | IC50 [1]: 0.3 µM | hepatocyte CLint [8]: < 4 µL/min/1e6 cells | Vd [9]: 6.4 L/kg | clearance [10]: 10.8 mL/min/kg | microsomal CLint at 50 µM [11]: 21.6 µL/min/mg | pKa [12]: 10.5 | solubility at 24 h [13]: 100 µM (≈ 32 µg/mL)

CN(C)[C@@H](c1ccccc1)[C@@H](O)c1ccccc1
inhibition [1]: inactive

OC(c1ccccc1)C(NC1CCCCC1)c1ccccc1 (centres undefined)
inhibition [1]: inactive

c1ccc([C@H]([C@@H](c2ccccc2)N2CCCC2)N2CCCC2)cc1
bioavailability [2]: 15.6% | IC50 (Cytochrome P450 3A4): 12.6 µM | Papp A→B [3]: 14 ×10⁻⁶ cm/s | IC50 (Cytochrome P450 2D6): 0.2 µM | fraction unbound [4]: 0.17 | logD [5]: 3.2 | IC50 [6]: 31.6 µM | half-life [7]: 1 h | IC50 [1]: 0.6 µM | hepatocyte CLint [8]: < 4 µL/min/1e6 cells | Vd [9]: 7.9 L/kg | clearance [10]: 91.8 mL/min/kg | microsomal CLint at 50 µM [11]: 12 µL/min/mg | pKa [12]: 10.4 | solubility at 24 h [13]: 92 µM (≈ 29.5 µg/mL)

O[C@@H](c1ccccc1)[C@H](c1ccccc1)N1CCCC1
inhibition [1]: inactive

c1ccc([C@@H]([C@H](c2ccccc2)N2CCCCC2)N2CCCCC2)cc1
bioavailability [2]: 26.6% | IC50 (Cytochrome P450 3A4): 15.8 µM | Papp A→B [3]: 10.2 ×10⁻⁶ cm/s | IC50 (Cytochrome P450 2D6): 0.316 µM | fraction unbound [4]: 0.099 | logD [5]: 4.1 | IC50 [6]: 31.6 µM | IC50 [1]: 0.2 µM | hepatocyte CLint [8]: < 4 µL/min/1e6 cells | microsomal CLint at 50 µM [11]: 17.6 µL/min/mg | pKa [12]: 11.4 | solubility at 24 h [13]: 81 µM (≈ 28.2 µg/mL)

NC(c1ccccc1)C(O)c1ccccc1 (centres undefined)
inhibition [1]: inactive
